Data reported in PubChem BioAssay AID2609 (Broad Institute, 2010).

System: BJeLR fibroblasts viability, Alamar Blue fluorescence, 48 h
Experiment: cytotoxicity toward Ras-transformed BJeLR fibroblasts, dose response, cell-based, alamar blue fluorescence, powder samples (AID 2609)
Method in brief: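 Medium: DMEM/M199 with heat-inactivated FBS | Times: 48 h compound exposure, 37 °C, then ~16 h alamar blue | Detection: Alamar blue fluorescence, ex 544/em 590 nm | Read-out: Cell viability from alamar blue fluorescence signal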

Row | Compound | EC50 [nM]
1 | COc1ccc(N(C(=O)CCl)C(C(=O)NCCc2ccccc2)c2cccs2)cc1Cl (centres undefined) | 990
2 | C=CCOc1ccccc1CN(C(=O)CCl)c1ccc2c(c1)OCO2 | 7650
3 | O=C(CCl)N=c1sccn1Cc1ccccc1Cl | 4940
4 | COc1cccc(N(C(=O)CCl)C(C(=O)NCCc2ccccc2)c2cccs2)c1 (centres undefined) | 2350
5 | COC(=O)[C@@H]1Cc2c([nH]c3ccccc23)C(C)(C)N1C(=O)CCl | 4010
6 | Cc1ccc(N(C(=O)CCl)C(C(=O)NC2CCCCC2)c2cccnc2)cc1C (centres undefined) | 1400
7 | Nc1nc(CCl)nc(Nc2ccc3ccccc3c2)n1 | 2500
8 | CCCCCCCN(C(=O)CCl)c1cccc(C)c1 | 3440
9 | CCOc1ccc(Nc2nc(N)nc(CCl)n2)cc1 | 2210
10 | COc1ccc(CN(CCC(c2ccccc2)c2ccc(OC(C)C)cc2)C(=O)CCl)cc1OC (centres undefined) | 890
11 | COc1ccc(N(C(=O)CCl)C(C(=O)NCCc2ccccc2)c2cccs2)cc1 (centres undefined) | 1690
12 | Cc1ccc(C2CC(c3cccs3)=NN2C(=O)CCl)cc1 (centres undefined) | 2920
13 | COc1ccc(C(C(=O)NC2CCCCC2)N(C(=O)CCl)c2ccc(C)cc2)cc1 (centres undefined) | 8330
14 | COc1ccc(C(C(=O)NC2CCCCC2)N(C(=O)CCl)c2cccc(Cl)c2)cc1 (centres undefined) | 3190
